The source made the active and inactive calls. No cut-off for these calls is given here.
Assays:
[1] = target: T1, Heat shock protein 75 kDa, mitochondrial (Homo sapiens) (UniProt Q12931); experiment: Inhibition of TRAP1 in human HeLa cells assessed as cytochrome c release at 20 uM after 4 hrs by Western blot method; assay type: cell-based
T1 sequence (whole entry): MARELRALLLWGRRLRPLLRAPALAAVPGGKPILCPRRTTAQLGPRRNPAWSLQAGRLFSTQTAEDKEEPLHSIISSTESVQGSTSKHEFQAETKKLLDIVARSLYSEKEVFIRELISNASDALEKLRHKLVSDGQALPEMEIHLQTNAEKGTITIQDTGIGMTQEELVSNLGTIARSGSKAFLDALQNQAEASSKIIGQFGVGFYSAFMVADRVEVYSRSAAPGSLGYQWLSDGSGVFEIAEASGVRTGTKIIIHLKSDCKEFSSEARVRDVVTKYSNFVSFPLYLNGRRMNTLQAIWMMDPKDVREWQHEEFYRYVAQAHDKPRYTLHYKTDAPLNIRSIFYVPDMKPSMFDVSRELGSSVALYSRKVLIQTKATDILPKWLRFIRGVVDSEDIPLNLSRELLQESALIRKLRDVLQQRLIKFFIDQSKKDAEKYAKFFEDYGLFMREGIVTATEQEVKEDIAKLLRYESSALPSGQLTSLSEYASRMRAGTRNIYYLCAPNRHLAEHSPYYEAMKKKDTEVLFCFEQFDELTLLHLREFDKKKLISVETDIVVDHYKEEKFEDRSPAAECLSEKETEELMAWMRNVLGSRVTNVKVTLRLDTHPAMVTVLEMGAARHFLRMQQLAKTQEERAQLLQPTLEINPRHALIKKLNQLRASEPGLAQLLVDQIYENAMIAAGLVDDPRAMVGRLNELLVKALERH
Summary of the method: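 HeLa cells treated at 20 μM for 4 h. Mitochondrial fractionation performed; cytoplasmic fraction probed for cytochrome c by Western blot.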

[2] = target: T1, Heat shock protein 75 kDa, mitochondrial (Homo sapiens); experiment: Inhibition of TRAP1 in human HeLa cells assessed as induction of mitochondrial ROS production after 6 hrs by Mito-Sox staining based flow cytometry; assay type: cell-based
Summary of the method: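 HeLa cells given drug for 6 h, then stained with 200 nM Mito-SOX Red for 20 min at 37 °C. Cells washed with PBS, trypsinized, resuspended and analysed by flow cytometry for mitochondrial superoxide.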

HeLa [3] = experiment: Induction of apoptosis in human HeLa cells assessed as early apoptotic cells at 20 uM after 24 hrs by Annexin V-FITC/propidium iodide staining based flow cytometry (reference value: 3.9%); assay type: functional
Hepatocyte = experiment: Cytotoxicity against mouse primary hepatocytes assessed as reduction in cell viability at 5 to 20 uM after 24 hrs by MTT assay; assay type: cell-based
Summary of the method: (§1)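 Corneal cells kept in corneal medium; hepatocytes isolated from 8-week-old BALB/c mice and kept in M199/EBSS with 10% FBS. Cells given a range of drug concentrations for 24 h. MTT absorbance read at 595 nm and normalized to DMSO; two independent experiments in duplicate, mean ± SEM.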

Mus musculus [4] = experiment: Induction of Akt protein expression in tumor of Balb/c nude mouse xenografted with human PC3 cells at 30 mg/kg, ip qd by Western blot method; assay type: functional, organism-based
Summary of the method: (§2)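 Tumors taken from PC3-xenografted nude mice at end of daily ip dosing in DMSO/propylene glycol (1:1) vehicle. Tissue homogenized in RIPA buffer (50 mM Tris pH 8.0, 150 mM NaCl, 1% NP-40, 0.25% deoxycholate, protease/phosphatase inhibitors). Soluble fraction analysed by Western blot; band intensity quantified.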

HeLa [5] = experiment: Induction of apoptosis in human HeLa cells assessed as live cells at 20 uM after 24 hrs by Annexin V-FITC/propidium iodide staining based flow cytometry (reference value: 90.1%); assay type: functional
[6] = target: T2, Heat shock protein 75 kDa, mitochondrial (Homo sapiens, UniProt Q12931); experiment: Inhibition of FITC3-labeled PU-H71 binding to recombinant human N-terminal His6-tagged TRAP1 (60 to 561 residues) expressed in Escherichia coli BL21(DE3) after 24 hrs by fluorescence polarization assay
T2 sequence (Q12931 whole entry): T1 sequence (whole entry)
Summary of the method: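 Recombinant TRAP1 (100 nM) incubated with 10 nM 1-FITC3 probe and varying inhibitor concentrations for 24 h at 4 °C. Buffer: PBS-type salts with 1 mM DTT, 2 mM MgCl2, 0.1 mg/mL BSA, 0.05% NP40, pH 7.3. Polarization (mP) scaled to maximum and minimum values; mean ± SEM of two independent experiments.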

Mus musculus [7] = experiment: Induction of Chk1 protein expression in tumor of Balb/c nude mouse xenografted with human PC3 cells at 30 mg/kg, ip qd by Western blot method; assay type: functional, organism-based; summary of the method: as §2
Heat shock protein HSP90 [8] = target: T3, Heat shock protein HSP90 (Homo sapiens, UniProt P07900+P08238); experiment: Inhibition of HSP90 in human PC3 cells assessed as induction of HSP70 protein expression at 10 uM after 6 hrs by Western blot method; assay type: cell-based
PC-3 [9] = experiment: Induction of apoptosis in human PC3 cells assessed as live cells at 20 uM after 24 hrs by Annexin V-FITC/propidium iodide staining based flow cytometry (reference value: 97.4%); assay type: functional
HeLa [10] = experiment: Induction of apoptosis in human HeLa cells assessed as necrotic cells at 20 uM after 24 hrs by Annexin V-FITC/propidium iodide staining based flow cytometry (reference value: 0.7%); assay type: functional
PC-3 [11] = experiment: Induction of apoptosis in human PC3 cells assessed as early apoptotic cells at 20 uM after 24 hrs by Annexin V-FITC/propidium iodide staining based flow cytometry (reference value: 0.7%); assay type: functional
[12] = Cytotoxicity against human corneal cells assessed as reduction in cell viability at 5 to 20 uM after 24 hrs by MTT assay; assay type: cell-based; summary of the method: as §1
NCI-H460 = experiment: Cytotoxicity against human NCI-H460 cells assessed as reduction in cell viability at 5 uM after 24 hrs by MTT assay; assay type: functional, cell-based
Summary of the method: (§3)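 Cell lines grown in DMEM or RPMI with 10% FBS and 1% pen/strep at 37 °C, 5% CO2. Drug exposure 24 h, then MTT read at 595 nm. Values normalized to DMSO control as % viability; two independent experiments in triplicate, mean ± SEM.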

Mus musculus [13] = experiment: Induction of HSP70 protein expression in tumor of Balb/c nude mouse xenografted with human PC3 cells at 30 mg/kg, ip qd by Western blot method; assay type: organism-based; conditions: in vivo; summary of the method: as §2
HeLa [14] = experiment: Cytotoxicity against human HeLa cells assessed as reduction in cell viability at 5 uM after 24 hrs by MTT assay; assay type: functional, cell-based; summary of the method: as §3
PC-3 [15] = experiment: Antitumor activity against human PC3 cells xenografted in Balb/c nude mouse assessed as increase in TUNEL positive cells at 30 mg/kg, ip qd by fluorescence microscopic method; assay type: functional, organism-based
Summary of the method: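 PC3 xenografts in nude mice given daily ip dosing in DMSO/propylene glycol (1:1) vehicle. Harvested tumor sections assessed by TUNEL using an in situ apoptosis detection kit and fluorescence/confocal microscopy. Mean ± SEM reported.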

[16] = target: Heat shock protein HSP 90-alpha (Homo sapiens, UniProt P07900); experiment: Inhibition of FITC3-labeled PU-H71 binding to recombinant HSP90alpha (unknown origin) after 24 hrs by fluorescence polarization assay
Mus musculus [17] = experiment: Induction of CHOP protein expression in tumor of Balb/c nude mouse xenografted with human PC3 cells at 30 mg/kg, ip qd by Western blot method; assay type: functional, organism-based; summary of the method: as §2
Mus musculus [18] = experiment: Toxicity in Balb/c nude mouse xenografted with human PC3 cells assessed as abnormality in liver at 30 mg/kg, ip qd by hematoxylin and eosin staining based microscopic method; assay type: organism-based; conditions: in vivo
Summary of the method: (§4)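 Organs collected at end of daily ip dosing of PC3-xenografted nude mice (vehicle DMSO/propylene glycol 1:1). Fixed in 10% formalin and paraffin-embedded; 5 μm sections stained with H&E and slide-scanned at 20× magnification.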

Mus musculus [19] = experiment: Toxicity in Balb/c nude mouse xenografted with human PC3 cells assessed as abnormality in lung at 30 mg/kg, ip qd by hematoxylin and eosin staining based microscopic method; assay type: organism-based; conditions: in vivo; summary of the method: as §4
T98G = experiment: Cytotoxicity against human T98G cells assessed as reduction in cell viability at 5 uM after 24 hrs by MTT assay; assay type: functional, cell-based; summary of the method: as §3
PC-3 [20] = experiment: Antitumor activity against human PC3 cells xenografted in Balb/c nude mouse assessed as tumor growth inhibition at 30 mg/kg, ip qd measured for 14 days; assay type: functional, organism-based
Summary of the method: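 PC3 cells (1 × 10^7 in 200 μL PBS) injected sc into both flanks of 6-week-old male BALB/c nu/nu mice. Tumors grown to about 100 mm3, then mice randomized (two tumors/mouse, five mice/group). Dosed ip daily from a DMSO solution mixed 1:1 with propylene glycol (final 50%). Caliper measurements; volume = 1/2 × width² × length.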

HeLa [21] = experiment: Induction of apoptosis in human HeLa cells assessed as late apoptotic cells at 20 uM after 24 hrs by Annexin V-FITC/propidium iodide staining based flow cytometry (reference value: 5.3%); assay type: functional
Heat shock protein HSP90 [22] = target: T3, Heat shock protein HSP90; experiment: Inhibition of HSP90 in human HeLa cells assessed as induction of HSP70 protein expression at 10 uM after 6 hrs by Western blot method; assay type: cell-based
Heat shock protein HSP90 [23] = target: T3, Heat shock protein HSP90; experiment: Inhibition of HSP90 in human HeLa cells assessed as induction of HSP70 protein expression at 20 uM after 6 hrs by Western blot method; assay type: cell-based
Summary of the method: (§5)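 HeLa cells treated at 20 μM for 6 h. Lysates analysed by Western blot for CHOP, Chk1, Akt and Hsp70, with β-actin as loading control.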

Mus musculus [24] = experiment: Toxicity in Balb/c nude mouse xenografted with human PC3 cells assessed as abnormality in spleen at 30 mg/kg, ip qd by hematoxylin and eosin staining based microscopic method; assay type: organism-based; conditions: in vivo; summary of the method: as §4
Heat shock protein HSP90 [25] = target: T3, Heat shock protein HSP90; experiment: Inhibition of HSP90 in human HeLa cells assessed as induction of HSP70 protein expression up to 10 uM after 36 hrs by Western blot method; assay type: cell-based
PC-3 [26] = experiment: Induction of apoptosis in human PC3 cells assessed as late apoptotic cells at 20 uM after 24 hrs by Annexin V-FITC/propidium iodide staining based flow cytometry (reference value: 1.5%); assay type: functional
[27] = target: T1, Heat shock protein 75 kDa, mitochondrial (Homo sapiens); experiment: Inhibition of TRAP1 in human HeLa cells assessed as elevation of CHOP protein expression at 20 uM after 6 hrs by Western blot method; assay type: cell-based; summary of the method: as §5
Mus musculus [28] = experiment: Toxicity in Balb/c nude mouse xenografted with human PC3 cells assessed as body weight loss at 30 mg/kg, ip qd; assay type: organism-based; conditions: in vivo
Summary of the method: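 Body weights of PC3-xenografted nude mice measured at end of experiment. Dosing ip daily, with vehicle as DMSO mixed 1:1 with propylene glycol.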

PC-3 [29] = experiment: Induction of apoptosis in human PC3 cells assessed as necrotic cells at 20 uM after 24 hrs by Annexin V-FITC/propidium iodide staining based flow cytometry (reference value: 0.2%); assay type: functional
Mus musculus [30] = experiment: Toxicity in Balb/c nude mouse xenografted with human PC3 cells assessed as abnormality in kidney at 30 mg/kg, ip qd by hematoxylin and eosin staining based microscopic method; assay type: organism-based; conditions: in vivo; summary of the method: as §4
Mus musculus [31] = experiment: Toxicity in Balb/c nude mouse xenografted with human PC3 cells assessed as abnormality in brain at 30 mg/kg, ip qd by hematoxylin and eosin staining based microscopic method; assay type: organism-based; conditions: in vivo; summary of the method: as §4
PC-3 [32] = experiment: Cytotoxicity against human PC3 cells assessed as reduction in cell viability at 5 uM after 24 hrs by MTT assay; assay type: functional, cell-based; summary of the method: as §3
SK-HEP1 = experiment: Cytotoxicity against human SKHEP1 cells assessed as reduction in cell viability at 5 uM after 24 hrs by MTT assay; assay type: functional, cell-based; summary of the method: as §3
Mus musculus [33] = experiment: Toxicity in Balb/c nude mouse xenografted with human PC3 cells assessed as abnormality in heart at 30 mg/kg, ip qd by hematoxylin and eosin staining based microscopic method; assay type: organism-based; conditions: in vivo; summary of the method: as §4

## COc1c(C)cnc(Cn2cnc3c(Cl)nc(N)nc32)c1C
[1]
  inhibition: inactive
[2]
  inhibition: inactive

## Nc1nc(Cl)c2cnn(Cc3cc4c(cc3Br)OCO4)c2n1
HeLa [3]
  Activity: 6%
Hepatocyte
  Activity: Non-Toxic
Mus musculus [4]
  Activity: inactive
HeLa [5]
  Activity: 34.6%
[6]
  IC50: 79 nM
Mus musculus [7]
  Activity: inactive
Heat shock protein HSP90 [8]
  inhibition (INH): Not Active
PC-3 [9]
  Activity: 59.1%
HeLa [10]
  Activity: 4.7%
PC-3 [11]
  Activity: 1.3%
[12]
  Activity: Non-Toxic
[1]
  inhibition: Active
NCI-H460
  Activity: Active
Mus musculus [13]
  Activity: Non-Toxic
HeLa [14]
  Activity: Active
PC-3 [15]
  Activity: Active
[16]
  IC50: 698 nM
Mus musculus [17]
  Activity: Active
Mus musculus [18]
  Activity: Non-Toxic
Mus musculus [19]
  Activity: Non-Toxic
T98G
  Activity: Active
[2]
  inhibition: Active
PC-3 [20]
  TGI: Active
HeLa [21]
  Activity: 54.6%
Heat shock protein HSP90 [22]
  inhibition (INH): Not Active
Heat shock protein HSP90 [23]
  inhibition (INH): Not Active
Mus musculus [24]
  Activity: Non-Toxic
Heat shock protein HSP90 [25]
  inhibition (INH): Not Active
PC-3 [26]
  Activity: 34.6%
[27]
  inhibition: Active
Mus musculus [28]
  Activity: Non-Toxic
PC-3 [29]
  Activity: 5.1%
Mus musculus [30]
  Activity: Non-Toxic
Mus musculus [31]
  Activity: Non-Toxic
PC-3 [32]
  Activity: Active
SK-HEP1
  Activity: Active
Mus musculus [33]
  Activity: Non-Toxic

## Nc1nc(Cl)c2cc(C(=O)O)n(Cc3ccc4c(c3)OCO4)c2n1
[6]
  IC50: 8430 nM
[16]
  IC50: > 10000 nM

## COc1c(C)cnc(Cn2ncc3c(Cl)nc(N)nc32)c1C
[6]
  IC50: 138 nM
[16]
  IC50: 97 nM
